We go through 2 compounds from ChEMBL document CHEMBL1157635, “Synthesis, radiofluorination, and hypoxia-selective studies of FRAZ: A configurational and positional analogue of the clinical hypoxia marker, [18F]-FAZA” (Bioorg Med Chem, 2010).

What is called logP is the decadic logarithm of the partition coefficient of the neutral form, usually between octanol and water. Low values mean lower lipophilicity, high ones higher lipophilicity.

Data set [1] relates to EMT6. Put plainly: Toxicity in mouse EMT6 cells at < 10 mM assessed as reduction of cell survival after 72 hrs by MTT assay. The format is cell-based. Particulars: emt6, 72 h. The method, boiled down:
(§1)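 Exponentially growing cells seeded at 8 × 10² cells/well and pre-incubated 24 h at 37 °C (5% CO2). Compound added in growth medium over 10^-7 to 10^-3 M, with medium-only controls, for 72 h. MTT then added for 4 h, formazan dissolved in DMSO and absorbance read at 540 nm.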
On the technique in general: Tetrazolium dyes change colour on reduction, which living cells bring about.

The nature of data set [2]: Toxicity in Kirsten virus transformed mouse KBALB cells at < 10 mM assessed as reduction of cell survival after 72 hrs by MTT assay. The class given is cell-based. The method, boiled down: as §1
Data set [3] is described as follows: Toxicity in Kirsten virus transformed mouse KBALB-STK cells at < 10 mM assessed as reduction of cell survival after 72 hrs by MTT assay. The format is cell-based. The method, boiled down: as §1
In data set [4] the test system is 143B. In words: Toxicity in human 143B cells at < 10 mM assessed as reduction of cell survival after 72 hrs by MTT assay. The format is cell-based. Summed up:
as §1

Data set [5] in a line: Toxicity in human 143B-LTK cells at < 10 mM assessed as reduction of cell survival after 72 hrs by MTT assay. The format is cell-based. The method, boiled down:
as §1

Data set [6] concerns EMT6. Put plainly: Toxicity in mouse EMT6 cells at 1 mM assessed as reduction of cell survival after 72 hrs by MTT assay. The class given is cell-based. As to conditions: emt6, 72 h, 1000 µM. Summed up: as §1
The subject of data set [7] is HCT-116. Put plainly: Hypoxia radiosensitization activity in human HCT116 cells assessed as sensitizer enhancement ratio at 100 uM after 24 hrs by [60]Co X-ray source based clonogenic survival assay. The class given is functional. Summed up:
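HCT-116 cells pre-incubated 20 h, then exposed to 100 µM (from 10 mM stock in 95% ethanol) for 24 h. Hypoxic dishes degassed by six vacuum/N2 cycles, normoxic kept in air, then shaken 30 min. Irradiated with 60Co at 0–20 Gy. Cells replated and grown 10–14 days at 37 °C, colonies stained, surviving fractions counted, triplicate.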

Data set [8] in a line: Partition coefficient, log P by HPLC. The class given is physicochemical. Particulars: octanol/water. The method, boiled down:
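Reverse-phase analytical HPLC with a gradient solvent system. Retention time compared with IAZA, FAZA and AZA standards, and P interpolated from a plot.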

`O=[N+]([O-])c1nccn1[C@H]1O[C@H](CO)[C@@H](O)[C@H]1F`: the Activity result in data set [1], in data set [2], in data set [3], in data set [4], in data set [5] and in data set [6] was “Non-toxic” throughout. Further, the Ratio in data set [7] turned out to be 1.4. In data set [8], the log partition coefficient (logP) stood at 1.08.

Regarding `O=[N+]([O-])c1nccn1[C@H]1O[C@H](CF)[C@@H](O)[C@@H]1O`, the Ratio in data set [7] stood at 1.25. In addition, the logP in data set [8] was found to be 1.1.
